Assay outcomes as filed in PubChem.
Sampled rows, rich in hits. Any-hit rate of the full collection: about 2.1%.
ERp5 inh: inhibitors of ERp5-driven insulin aggregation, primary screen, biochemical, turbidity, absorbance 650 nm, single point | Protein disulfide-isomerase A6 (Homo sapiens), Q15084 | 90 min | inhibition, % at 9.99 µM | actives 0.05% (n = 350,000) | AID 651711, 2012;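 active = mean replicate inhibition above about 25%, with every replicate also reaching it, limit read from the data, passing the limit was not always enough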
ARNT TACC3 PPI: disruptors of ARNT/TACC3 protein interaction, primary screen, biochemical, AlphaScreen, single concentration | AlphaScreen His-ARNT PAS-B/GST-TACC3 binding, luminescence; TACC3 fragment carries E629A point mutation | inhibition, % at 9.99 µM | actives 0.66% (n = 390,000) | AID 623870, 2012;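 active = mean inhibition of replicates at least 50% and at least half of replicates each reaching 50%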
FGF22 binding: binders of human FGF22 protein, primary screen, FGF22 synaptogenesis inhibitor project, biophysical, thermal shift, single point | Fibroblast growth factor 22 (Homo sapiens), Q9HCT0 | recombinant FGF22 thermal shift, SYPRO orange fluorescence; percent of sucrose octasulfate shift, DMSO zero | activity (Tm shift, normalised), % at 9.99 µM | actives 1.5% (n = 340,000);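 active = mean Tm shift, scaled 0 neutral to 100 positive control, at about 1.3% or above, every replicate too, limit read from the data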
Target sequence (Q9HCT0 whole entry, looked up): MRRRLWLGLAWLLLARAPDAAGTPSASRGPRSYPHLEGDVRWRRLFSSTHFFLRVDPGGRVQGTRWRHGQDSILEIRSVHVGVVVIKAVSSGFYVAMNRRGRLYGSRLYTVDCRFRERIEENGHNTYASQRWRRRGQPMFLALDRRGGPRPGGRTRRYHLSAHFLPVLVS
AF4-AF9 inh: inhibitors of AF4 peptide binding to AF9, primary screen, biochemical, AlphaScreen, biotin-AF4 peptide, FLAG-AF9, single point | Protein AF-9 (Homo sapiens), P42568 | inhibition, % at 10 µM | actives 0.47% (n = 350,000);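 active = every replicate reaching a set inhibition limit, whatever the replicate mean, cut at about 25% in these data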
Target sequence (P42568 whole entry, looked up): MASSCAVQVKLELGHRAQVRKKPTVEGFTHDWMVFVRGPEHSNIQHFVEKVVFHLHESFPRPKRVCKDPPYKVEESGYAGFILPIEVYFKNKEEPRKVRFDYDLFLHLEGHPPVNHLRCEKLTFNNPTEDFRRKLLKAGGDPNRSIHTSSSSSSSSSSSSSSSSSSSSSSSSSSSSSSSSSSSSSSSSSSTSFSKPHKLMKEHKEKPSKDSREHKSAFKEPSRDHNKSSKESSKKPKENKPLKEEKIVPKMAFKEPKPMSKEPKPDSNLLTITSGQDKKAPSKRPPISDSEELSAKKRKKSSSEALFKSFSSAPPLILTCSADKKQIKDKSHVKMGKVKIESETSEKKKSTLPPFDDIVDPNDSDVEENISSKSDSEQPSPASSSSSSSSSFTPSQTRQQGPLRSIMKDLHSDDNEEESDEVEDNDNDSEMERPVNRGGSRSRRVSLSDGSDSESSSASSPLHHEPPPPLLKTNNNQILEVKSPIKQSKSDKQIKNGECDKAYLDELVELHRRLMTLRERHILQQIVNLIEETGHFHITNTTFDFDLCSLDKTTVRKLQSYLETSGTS
PDI turbidity: inhibitors of human PDI, primary screen, biochemical, turbidity, single point, plate reader. Protein disulfide-isomerase (Homo sapiens), P07237. inhibition, % at 10 µM. PDI insulin aggregation turbidity, A650, 90 min. AID 588391, 2011. actives 0.052% (n = 350,000);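 active = mean inhibition across replicates of 30% or more, whatever share of single replicates reach that level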
FN deposition inh: inhibitors of fibronectin matrix deposition, primary screen, AH1F cells, Alexa488-fibronectin fluorescence, plate reader. AH1F fibroblasts, overnight. inhibition, % at 12.6 µM. actives 0.086% (n = 350,000);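 active = mean inhibition across replicates of 30% or more, regardless of how many single replicates reach that level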
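Assay system: AH1F fibroblasts / Quantity: 10000 cells per well / Medium: DMEM plus 2% serum, read in PBS / Reagent: labelled fibronectin 24 nM / Dosing: single dose, pinned / Times: 1 h cell attachment, overnight exposure to compound and label / Signal: fluorescence, ex 485 nm, em 525 nm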
Each line names hits and unclear results; the compound was inactive in the other large screens; ! = not confirmed by another sample.

O=C(COc1ccc(S(=O)(=O)N2CCOCC2)cc1)NCCc1ccc(Cl)cc1	FGF22 binding 43 (no result: ARNT TACC3 PPI)
C[C@H]1CN([C@@H](C)CO)C(=O)c2cc(/C=C/c3ccccc3)cnc2O[C@@H]1CN(C)Cc1ccccc1F	none (no result: PDI turbidity, FN deposition inh)
Cc1cc(Cl)ccc1OCc1n[nH]c(=S)n1C1CCCCC1	PDI turbidity 32 (no result: ERp5 inh, FGF22 binding, AF4-AF9 inh)
C[C@H]1CN([C@@H](C)CO)C(=O)c2cccc(NC(=O)NC3CCCCC3)c2O[C@@H]1CN(C)S(=O)(=O)c1ccc(F)cc1	none (no result: PDI turbidity)
c1cc(-c2ccc(C3[C@H]4CNC[C@@H]3N4CC3CCCC3)cc2)ccn1 (some centres undefined)	AF4-AF9 inh 42.4 (no result: ARNT TACC3 PPI, FGF22 binding, PDI turbidity)
CC(=O)N1CCN(c2ccc(NCc3ccc(C)s3)cc2)CC1	AF4-AF9 inh 27.4 (no result: PDI turbidity)
CC(C)[C@@H]1C(=O)N[C@@H](c2ccccc2)CC=CC[C@H](C)Oc2ccccc2C(=O)N1C (mixture of isomers)	none (no result: ERp5 inh, ARNT TACC3 PPI, FGF22 binding, AF4-AF9 inh, PDI turbidity)
CCC(=O)N1[C@@H]2c3cccc(=O)n3C[C@@H]2[C@@H](CO)[C@@H]1C(=O)N1CCc2ccccc2C1	none (no result: PDI turbidity, FN deposition inh)
COc1cccc(Cn2c(=O)sc3ccccc3c2=O)c1	FGF22 binding 43
CCOC(=O)CSc1nc(-c2ccccc2)nc2ccc(C)cc12	FGF22 binding 43
CC(C)Sc1nc2c(cnn2-c2ccccc2)c(=O)[nH]1	AF4-AF9 inh 36.5
CCOC(=O)C1C(c2cccc([N+](=O)[O-])c2)C2C(=O)NN=C2CC1(C)O (centres undefined)	FGF22 binding 43
C#CCOCCOCCOCCNc1nc(N2CCOCC2)nc(N2CCN(C(=O)[C@H](CCCN=C(N)N)n3cc(C(N)[C@@H](C)CC)nn3)CC2)n1 (some centres undefined)	FGF22 binding 15 (no result: AF4-AF9 inh)
Cc1ccc(NC(=O)c2sc(N)nc2-c2ccc([N+](=O)[O-])cc2)c(C)c1	AF4-AF9 inh 29.8
O=C1N/C(=C\c2ccsc2)C(=O)N1Cc1ccc(F)cc1	none
C[C@@H]1CCCCO[C@H](CN(C)C)[C@@H](C)CN([C@@H](C)CO)C(=O)c2cc(NC(=O)Nc3ccccc3)ccc2O1	none (no result: PDI turbidity, FN deposition inh)
N#CCCN(C(=O)CN1c2cccc3cccc(c23)S1(=O)=O)c1ccccc1	FGF22 binding 43
Cc1noc(C)c1NC(=O)Nc1ccc2c(c1)CC(=O)N([C@H](C)CO)C[C@H](C)[C@@H](CN(C)C(=O)Nc1ccc(F)cc1)O2	none (no result: PDI turbidity, FN deposition inh)
CN(C)CCCN(C(=O)CCc1ccccc1)c1nc2ccc(F)cc2s1	none (no result: ERp5 inh, FGF22 binding, AF4-AF9 inh, FN deposition inh)
Cc1ccc(CS(=O)(=O)CCC(=O)NCCc2ccccc2)cc1	none
CCCN(C)C[C@@H]1Oc2cc(C#CCC(C)C)ccc2S(=O)(=O)N([C@@H](C)CO)C[C@@H]1C	none (no result: PDI turbidity)
COc1cc(OC)c(OC)cc1/C=C/c1cc(C(F)(F)F)[nH]c(=O)n1	FGF22 binding 43
CCCC#Cc1cnc2c(c1)C(=O)N([C@@H](C)CO)C[C@@H](C)[C@@H](CN(C)C(=O)Nc1cccc(F)c1)O2	none (no result: PDI turbidity)
C[C@@H]1CN([C@@H](C)CO)C(=O)c2cc(NS(=O)(=O)c3cn(C)cn3)ccc2O[C@@H](C)CCCCO[C@@H]1CN(C)C(=O)Nc1ccc(F)cc1	none (no result: PDI turbidity)
COc1ccc(S(=O)(=O)/N=C2/NC(=O)/C(=C/c3ccco3)S2)cc1	FGF22 binding 1.4
Cc1ccc(CSc2nnc(-c3ccncc3)o2)c(C)c1	FGF22 binding 43 (no result: FN deposition inh)
C[C@H]1C(=O)N(C)CCN1Cc1cn(C)nc1-c1ccc(Oc2ccccc2)cc1	FGF22 binding 44
COC/C=C/C1=CC2=CC(=O)C(C)(OC(=O)c3cnc4ccccc4n3)C(=O)C2=CN1CCOC (centres undefined)	none (no result: AF4-AF9 inh)
COCC(=O)N1CC2(CCN(C(=O)c3ccccn3)CC2)c2c(n(C)c3cc(OC)ccc23)[C@H]1CO	none (no result: ARNT TACC3 PPI, FGF22 binding, PDI turbidity, FN deposition inh)
C#CCOCCOCCOCCNc1nc(N2CCN(C(=O)[C@H](CCCN=C(N)N)n3cc(C(N)[C@H](C)CC)nn3)CC2)nc(N2CCN(C(=O)[C@H](CCCN=C(N)N)n3cc(C(N)[C@@H](C)CC)nn3)CC2)n1 (some centres undefined)	none (no result: ERp5 inh, FGF22 binding, AF4-AF9 inh, FN deposition inh)
CCN(CC)CCNC(=O)c1ccc(Sc2ccc(C)cc2)c(NC(C)=O)c1	none (no result: FN deposition inh)
N#Cc1c([N+](=O)[O-])cc([N+](=O)[O-])cc1S(=O)(=O)Cc1ccccc1	FN deposition inh 45
COc1ccc(-c2cc(=O)oc3cc(OCC(=O)NCc4ccccn4)ccc23)cc1	none (no result: PDI turbidity, FN deposition inh)
COc1ccc2c3c(n(C)c2c1)[C@@H](CO)N(Cc1ccc(Cl)cc1)CC31CCN(CC2CC2)CC1	AF4-AF9 inh 37.0 (no result: ARNT TACC3 PPI, PDI turbidity)
Cc1ccc(C(=O)O)cc1NC(=S)NC(=O)c1ccc(-c2ccccc2)cc1	FGF22 binding 43.0 (no result: ARNT TACC3 PPI)
COc1cc(CCC(=O)OCC(N)=O)cc(OC)c1OC	FGF22 binding 43.5
O=C(c1cc2c(=O)n3ccccc3nc2s1)N1CCN(Cc2ccc3c(c2)OCO3)CC1	FGF22 binding 43
COC(=O)c1ccccc1S(=O)(=O)N1CCC(C(=O)NCc2ccccn2)CC1	FGF22 binding 43.0 (no result: ARNT TACC3 PPI)
Cc1ccc(S(=O)(=O)N(C)C[C@H]2OCCCC[C@H](C)Oc3ccc(NC(=O)Nc4ccc5c(c4)OCO5)cc3C(=O)N([C@@H](C)CO)C[C@H]2C)cc1	none (no result: PDI turbidity)
CCC(=O)N1CCc2cc(Br)cc(S(=O)(=O)N3CCCC(C(=O)NC(C)(C)C)C3)c21 (centres undefined)	FGF22 binding 43
CC(C)OC(=O)c1cc(=O)[nH]c2ccccc12	none (no result: ERp5 inh, FGF22 binding, AF4-AF9 inh, FN deposition inh)
CO[C@H]1CN(C)C(=O)c2ccc(NS(=O)(=O)c3cccc(F)c3)cc2OC[C@@H](C)N(C(=O)Cc2cccnc2)C[C@H]1C	none (no result: PDI turbidity)
NNc1ccc(S(=O)(=O)N2CCCCC2)cn1	ARNT TACC3 PPI 53.8
CCn1c(CNC(=O)c2cccs2)n[nH]c1=S	AF4-AF9 inh 25
CO[C@H]1CN(C)C(=O)c2ccc(NC(=O)C3CC3)cc2OC[C@H](C)N(C(=O)CN(C)C)C[C@H]1C	none (no result: PDI turbidity)
Cc1ccc(CN(CC(O)COc2cccc3[nH]cc(C)c23)C(C)(C)C)cc1 (centres undefined)	AF4-AF9 inh 29
Nc1nc(N)c2sc3nc4c(cc3c2n1)CCC4	ARNT TACC3 PPI 76 (no result: ERp5 inh, FGF22 binding, AF4-AF9 inh, FN deposition inh)
Cc1ccc(-c2csc(=Nc3cccnc3)n2CCCn2ccnc2)cc1C	AF4-AF9 inh 37
O=S(=O)(Nc1ccc(Cl)cc1)c1cccc2cccnc12	ARNT TACC3 PPI 38
COc1ccc(S(=O)(=O)Nc2ccc3c(c2)C(=O)N([C@@H](C)CO)C[C@@H](C)[C@H](CN(C)C(=O)Nc2ccc(F)cc2)OCCCC[C@@H](C)O3)cc1	FGF22 binding 18 (no result: PDI turbidity, FN deposition inh)
